# From ChEMBL document CHEMBL2057128, “Chemoenzymatic synthesis and biological evaluation of 2- and 3-hydroxypyridine derivatives against Leishmania mexicana” (Bioorg Med Chem, 2012)
# Calls of active or inactive are those of the source. The rule behind the calls is not given here.
# Tested on: Leishmania mexicana
# Experiment: Growth inhibition of promastigote form of Leishmania mexicana at 20 ug/mL measured after 10 days by neubauer chamber analysis
# Type: functional
# Settings: 240 h, read-out: GI
# Outline: (§1)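 Promastigotes grown at 28 °C in cell-free medium (Na2HPO4, KCl, glucose, pH about 7.5) supplemented after sterilization with penicillin (100 IU/mL), streptomycin, haemin and 20% v/v heat-inactivated fetal calf serum. Cultures started from exponential-phase inocula, shaken manually twice daily, compounds added with DMSO at 0.1% final. Parasites counted in a Neubauer chamber every two days over 10 days.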
row,SMILES,inhibition of growth at 20 µg/mL [%]
1,CC(=O)OCCCCCCCCCCCCOc1cccnc1,80
2,OCCCCCCCCCCCCOc1cccnc1,95

# Tested on: Leishmania mexicana
# Experiment: Growth inhibition of promastigote form of Leishmania mexicana at 10 ug/mL measured after 6 days by neubauer chamber analysis
# Type: functional
# Settings: 144 h, read-out: GI
# Outline: as §1
row,SMILES,inhibition of growth at 10 µg/mL [%]
1,CC(=O)OCCCCCCCCCCCCOc1cccnc1,25
2,OCCCCCCCCCCCCOc1cccnc1,25

# Tested on: Leishmania mexicana
# Experiment: Growth inhibition of promastigote form of Leishmania mexicana at 20 ug/mL measured after 1 day by neubauer chamber analysis
# Type: functional
# Settings: 24 h, read-out: GI
row,SMILES,inhibition of growth at 20 µg/mL [%]
1,CC(=O)OCCCCCCCCCCCCOc1cccnc1,50
2,OCCCCCCCCCCCCOc1cccnc1,50

# Tested on: Leishmania mexicana
# Experiment: Antileishmanial activity against promastigote form of Leishmania mexicana measured every 2 days for 10 days by neubauer chamber analysis
# Type: functional, organism-based
# Settings: not given
# Outline: as §1
row,IC50 [µg/mL],SMILES
1,20,CC(=O)OCCCCCCCCCCOc1cccnc1
2,12,CC(=O)OCCCCCCCCCCCCOc1cccnc1
3,16,OCCCCCCCCCCCCOc1cccnc1

row,SMILES,IC50 [µg/mL]
1,CN[C@@H]1[C@@H](O)[C@@H](O[C@@H]2[C@@H](O)[C@H](O[C@H]3O[C@H]([C@@H](C)O)[C@@H](O)[C@H](O)[C@H]3N)[C@@H](N)C[C@H]2N)OC[C@]1(C)O [GENETICIN],50

# Tested on: Leishmania mexicana
# Experiment: Antileishmanial activity against promastigote form of Leishmania mexicana from 10 to 50 ug/mL measured every 2 days for 10 days by neubauer chamber analysis
# Type: functional, organism-based
# Settings: not given
# Outline: as §1
row,SMILES,Activity
1,OCCCCCCCCCCCCOc1ccccn1,inactive
2,CC(=O)OCCCCCCCCCCCCOc1ccccn1,inactive
3,CC(=O)OCCCCCCCOc1ccccn1,inactive
4,CC(=O)OCCCCCCCCCOc1ccccn1,inactive
5,CC(=O)OCCCCCCCCCCCOc1ccccn1,inactive
6,OCCCCCCOc1cccnc1,inactive
7,CC(=O)OCCCCCCCCOc1ccccn1,inactive
8,CC(=O)OCCCCCCCCCCOc1ccccn1,inactive
9,CCC(=O)OCCCCCCCCCCCOc1cccnc1,inactive
10,OCCCCCCOc1ccccn1,inactive
11,OCCCCCCCCCOc1cccnc1,inactive
12,OCCCCCCCCCCCOc1ccccn1,inactive
13,OCCCCCCCOc1cccnc1,inactive
14,CCC(=O)OCCCCCCCCCCCOc1ccccn1,inactive
15,OCCCCCCCCCOc1ccccn1,inactive
16,OCCCCCCCCCCOc1cccnc1,inactive
17,OCCCCCCCCCCCOc1cccnc1,inactive
18,CC(=O)OCCCCCCOc1ccccn1,inactive
19,CC(=O)OCCCCCCCCOc1cccnc1,inactive
20,OCCCCCCCCOc1cccnc1,inactive
21,OCCCCCCCCOc1ccccn1,inactive
22,OCCCCCCCCCCOc1ccccn1,inactive
23,CC(=O)OCCCCCCOc1cccnc1,inactive
24,OCCCCCCCOc1ccccn1,inactive
25,CC(=O)OCCCCCCCOc1cccnc1,inactive
26,CC(=O)OCCCCCCCCCCCOc1cccnc1,inactive
